Measurements published in ChEMBL document CHEMBL1124929, “Indolo[2,1-a]isoquinolines. Syntheses, steroid hormone receptor binding affinities, and cytostatic activity” (1990).

How the values were obtained:
MCF7 [1] = assay: Effect on [3H]thymidine incorporation into MCF-7 human breast cancer cells at 1x10E-5 M; assay type: functional
Outline: (§1)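 Cells were seeded at ~2 × 10⁴ per well, treated from the next day in 0.1% DMSO, with DMSO controls. MCF-7 cells were held in charcoal-stripped NCS for 2 weeks, treated for 5 days and re-dosed on day 4. MDA-MB 231 cells were grown in McCoy 5a/10% NCS and treated for 2 days. At the end, 1 µCi [³H]thymidine per well was added for 2 h. Result is % T/C, mean of three experiments × six dishes.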

[2] = target: T1, Estrogen receptor (Mus musculus) (UniProt O08537+P19785); assay: (§2) Estrogenic activity in uterotrophic assay in immature mice at 2 ug subcutaneous dose; assay type: functional
T1 sequence (O08537 whole entry, looked up): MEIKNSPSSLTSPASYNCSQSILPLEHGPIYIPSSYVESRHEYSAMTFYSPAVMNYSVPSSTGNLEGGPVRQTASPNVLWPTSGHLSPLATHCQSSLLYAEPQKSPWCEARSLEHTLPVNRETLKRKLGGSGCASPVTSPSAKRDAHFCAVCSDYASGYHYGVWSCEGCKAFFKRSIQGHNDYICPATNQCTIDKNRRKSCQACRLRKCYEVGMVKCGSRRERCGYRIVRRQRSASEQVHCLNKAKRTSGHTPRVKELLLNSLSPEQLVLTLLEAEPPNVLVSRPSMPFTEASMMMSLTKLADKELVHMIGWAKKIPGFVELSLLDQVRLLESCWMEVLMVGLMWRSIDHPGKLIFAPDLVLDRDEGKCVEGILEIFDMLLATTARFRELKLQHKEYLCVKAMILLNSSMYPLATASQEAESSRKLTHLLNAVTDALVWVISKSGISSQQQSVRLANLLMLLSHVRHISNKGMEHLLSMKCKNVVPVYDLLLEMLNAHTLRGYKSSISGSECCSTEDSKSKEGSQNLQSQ
T1 sequence (P19785 whole entry, looked up): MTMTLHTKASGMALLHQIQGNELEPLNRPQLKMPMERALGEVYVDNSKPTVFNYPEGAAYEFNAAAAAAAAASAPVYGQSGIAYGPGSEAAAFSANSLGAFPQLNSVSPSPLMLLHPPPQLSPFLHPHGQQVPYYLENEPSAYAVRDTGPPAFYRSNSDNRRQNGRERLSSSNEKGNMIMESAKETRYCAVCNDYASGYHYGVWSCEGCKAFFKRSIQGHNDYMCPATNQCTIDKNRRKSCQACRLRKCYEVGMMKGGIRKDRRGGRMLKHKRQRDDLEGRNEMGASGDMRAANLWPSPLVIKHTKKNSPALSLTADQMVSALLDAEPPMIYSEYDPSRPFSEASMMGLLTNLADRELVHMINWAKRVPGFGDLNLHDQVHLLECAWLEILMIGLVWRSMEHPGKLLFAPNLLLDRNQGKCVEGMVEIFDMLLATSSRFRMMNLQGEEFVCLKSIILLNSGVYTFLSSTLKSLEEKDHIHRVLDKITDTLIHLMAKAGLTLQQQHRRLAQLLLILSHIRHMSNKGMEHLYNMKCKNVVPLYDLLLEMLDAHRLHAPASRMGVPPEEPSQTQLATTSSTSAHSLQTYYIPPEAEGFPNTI
Outline: (§3)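 Immature female NMRI mice, 20 days old, in groups of 6-10, were dosed sc once daily for three consecutive days. Compounds were given in PEG/0.9% saline 1:1; vehicle controls were included. Animals were killed 24 h after the last dose. Uteri were fixed in Bouin solution and the effect was taken as uterine dry weight (mg)/body weight (g) ×100, given as mean ± SD.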

[3] = target: T1, Estrogen receptor (Mus musculus); assay: as §2; assay type: functional; outline: as §3; remark: listed apart in the source
[4] = target: T1, Estrogen receptor (Mus musculus); assay: Inhibition of 0.4 ug estrone-stimulated uterine growth in mice at 2 ug subcutaneous dose; assay type: functional
Outline: (§4)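 Immature 20-day-old female NMRI mice received sc injections on three consecutive days. Each injection held 0.4 µg estrone plus the compound in PEG/saline 1:1. […] Significance was tested by Mann-Whitney U test.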

Bos taurus = species: Bos taurus; assay: Relative binding affinity(RBA) as ratio of progesterone and compound required to displace [3H]-org 2058 binding to Progesterone receptor by 50%
Outline: (§5)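 Receptor source was calf uterine cytosol (105000g supernatant, 3 mg/mL protein in assay). Buffers were Tris/EDTA pH 7.4, with NaN₃ for ER, molybdate/glycerol for AR, and sucrose for PR. Tracers were 1 nM [³H]estradiol, [³H]mibolerone or [³H]Org 2058. Incubation was at 0–4 °C for 16 h (ER) or 2 h (AR, PR), with 4–6 competitor concentrations. Nonspecific binding used 2 µM of the unlabeled hormone. Separation was by dextran-coated charcoal. RBA is the ratio of IC50 values for hormone and compound ×100, mean of two triplicate experiments.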

MDA-MB-231 [5] = assay: Effect on [3H]thymidine incorporation into MDA-MB 231 human breast cancer cells at 1x10E-5 M; assay type: functional; outline: as §1
[6] = target: T1, Estrogen receptor (Mus musculus); assay: (§6) Estrogenic activity in uterotrophic assay in immature mice at 40.0 ug subcutaneous dose; assay type: functional; outline: as §3
[7] = target: T1, Estrogen receptor (Mus musculus); assay: as §6; assay type: functional; outline: as §3; remark: listed apart in the source
MDA-MB-231 [8] = assay: Cytostatic effect on hormone-independent MDA-MB 231 human breast cancer cell proliferation at 1x10E-5 M; assay type: functional
Outline: (§7)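 Cells were plated at about 2 × 10⁴ per well in six-well dishes. MCF-7 cells were grown in modified improved MEM with 5% NCS, switched to charcoal-treated NCS two weeks before the test, and exposed for 5 days with a re-dose on day 4. MDA-MB 231 cells were grown in McCoy 5a with 10% NCS and exposed for 2 days. Compounds were given 1 day after plating in 0.1% DMSO, with DMSO-matched controls. Read-out was cell number as % T/C, mean of three experiments with six dishes.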

[9] = target: T1, Estrogen receptor (Mus musculus); assay: (§8) Estrogenic activity in uterotrophic assay in immature mice at 125 ug subcutaneous dose; assay type: functional; outline: as §3
MCF7 [10] = assay: Effect on hormone-dependent MCF-7 human breast cancer cell proliferation at 1x10E-6M; assay type: functional; outline: as §7
[11] = target: Estrogen receptor (Bos taurus) (UniProt Q9XSB5+P49884); assay: Relative binding affinity(RBA) for 50% displacement of [3H]-estradiol from Estrogen receptor compared to 17-beta-estradiol; assay type: protein assay; outline: as §5
MDA-MB-231 [12] = assay: Cytostatic effect on hormone-independent MDA-MB 231 human breast cancer cell proliferation at 1x10E-6M; assay type: functional; outline: as §7
MCF7 [13] = assay: Effect on hormone-dependent MCF-7 human breast cancer cell proliferation at 1x10E-5 M; assay type: functional; outline: as §7
[14] = target: T2, Androgen Receptor (Bos taurus) (UniProt Q5EM59); assay: Relative binding affinity(RBA) for 50% displacement of [3H]mibolerone from Androgen receptor compared to testorone; outline: as §5
T2 sequence (whole entry): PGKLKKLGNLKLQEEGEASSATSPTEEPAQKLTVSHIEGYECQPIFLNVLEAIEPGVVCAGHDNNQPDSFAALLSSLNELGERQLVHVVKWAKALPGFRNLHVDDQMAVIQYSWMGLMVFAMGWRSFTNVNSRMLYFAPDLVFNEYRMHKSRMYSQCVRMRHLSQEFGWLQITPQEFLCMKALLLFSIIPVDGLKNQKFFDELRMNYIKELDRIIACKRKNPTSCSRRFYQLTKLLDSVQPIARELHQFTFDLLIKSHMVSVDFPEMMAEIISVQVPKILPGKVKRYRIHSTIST

MCF7 [15] = assay: Effect on [3H]thymidine incorporation into MCF-7 human breast cancer cells at 1x10E-6M; assay type: functional; outline: as §1
[16] = target: T1, Estrogen receptor (Mus musculus); assay: Inhibition of 0.4 ug estrone-stimulated uterine growth in mice at 125 ug subcutaneous dose; assay type: functional; outline: as §4
[17] = target: T1, Estrogen receptor (Mus musculus); assay: Inhibition of 0.4 ug estrone-stimulated uterine growth in mice at 40.0 ug subcutaneous dose; assay type: functional; outline: as §4
[18] = target: T1, Estrogen receptor (Mus musculus); assay: as §8; assay type: functional; outline: as §3; remark: listed apart in the source
[19] = target: T3, Androgen receptor (Mus musculus) (UniProt P19091); assay: Inhibition of seminal vesicle weight in intact mice at 10.0 ug
T3 sequence (whole entry): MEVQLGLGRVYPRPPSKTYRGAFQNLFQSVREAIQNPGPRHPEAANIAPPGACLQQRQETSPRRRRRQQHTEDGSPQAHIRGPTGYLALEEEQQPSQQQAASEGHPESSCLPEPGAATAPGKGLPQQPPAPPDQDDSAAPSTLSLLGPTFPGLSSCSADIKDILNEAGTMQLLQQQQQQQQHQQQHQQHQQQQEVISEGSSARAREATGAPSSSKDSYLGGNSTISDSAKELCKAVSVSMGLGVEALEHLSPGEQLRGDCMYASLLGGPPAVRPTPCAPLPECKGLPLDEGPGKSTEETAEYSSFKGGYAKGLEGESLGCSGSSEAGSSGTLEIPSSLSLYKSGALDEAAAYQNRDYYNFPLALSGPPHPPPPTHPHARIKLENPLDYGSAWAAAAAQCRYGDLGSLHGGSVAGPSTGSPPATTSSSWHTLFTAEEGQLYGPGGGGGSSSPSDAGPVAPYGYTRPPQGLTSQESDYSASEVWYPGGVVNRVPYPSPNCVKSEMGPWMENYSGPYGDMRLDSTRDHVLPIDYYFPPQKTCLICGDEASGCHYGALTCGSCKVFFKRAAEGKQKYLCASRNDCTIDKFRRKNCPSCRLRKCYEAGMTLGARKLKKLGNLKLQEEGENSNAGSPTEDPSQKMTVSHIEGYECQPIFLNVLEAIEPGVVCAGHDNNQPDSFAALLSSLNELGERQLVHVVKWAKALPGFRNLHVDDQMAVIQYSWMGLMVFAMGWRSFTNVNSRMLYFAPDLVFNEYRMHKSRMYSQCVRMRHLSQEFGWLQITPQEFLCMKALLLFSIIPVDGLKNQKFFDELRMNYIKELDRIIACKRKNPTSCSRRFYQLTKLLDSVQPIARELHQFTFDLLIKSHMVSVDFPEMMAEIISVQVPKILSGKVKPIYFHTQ

[20] = target: T1, Estrogen receptor (Mus musculus); assay: (§9) Estrogenic activity in uterotrophic assay in immature mice at 10.0 ug subcutaneous dose; assay type: functional; outline: as §3
[21] = target: T1, Estrogen receptor (Mus musculus); assay: (§10) Estrogenic activity in uterotrophic assay in immature mice at 50.0 ug subcutaneous dose; assay type: functional; outline: as §3
[22] = target: T3, Androgen receptor (Mus musculus); assay: Inhibition of seminal vesicle weight in intact mice at 10.0 ug; remark: listed apart in the source
MDA-MB-231 [23] = assay: Cytostatic effect on hormone-independent MDA-MB 231 human breast cancer cell proliferation at5x10E-6M; assay type: functional; outline: as §7
MDA-MB-231 [24] = assay: Effect on [3H]-thymidine incorporation into MDA-MB 231 human breast cancer cells at 1x10E-6M; assay type: functional; outline: as §1
[25] = target: T3, Androgen receptor (Mus musculus); assay: Relative effect on seminal vesicle weight in adult and castrated mice at 10 ug dose; assay type: functional, tissue-based
Outline: (§11)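 Adult male mice, 23–25 g, six per group, were used intact or castrated via the scrotal route under ether 5 days before the test. Castrates received 0.3 mg testosterone propionate daily. Compounds were injected daily in olive oil for nine days. Seminal vesicles were taken 24 h later, fixed in Bouin solution, dried overnight at 100 °C and weighed. Result is organ mg/body g ×100; % inhibition = [1 − treated/control] × 100.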

MDA-MB-231 [26] = assay: Effect on [3H]thymidine incorporation into MDA-MB 231 human breast cancer cells at 5x10E-6M; assay type: functional; outline: as §1
[27] = target: T1, Estrogen receptor (Mus musculus); assay: as §10; assay type: functional; outline: as §3; remark: listed apart in the source
[28] = target: T3, Androgen receptor (Mus musculus); assay: Relative effect on seminal vesicle weight in adult and castrated mice at 100 ug dose; assay type: functional, tissue-based; outline: as §11
[29] = target: T1, Estrogen receptor (Mus musculus); assay: (§12) Estrogenic activity in uterotrophic assay in immature mice at 250 ug subcutaneous dose; assay type: functional; outline: as §3
[30] = target: T3, Androgen receptor (Mus musculus); assay: Inhibition of seminal vesicle weight in intact mice at 100 ug
[31] = target: T3, Androgen receptor (Mus musculus); assay: Relative effect on seminal vesicle weight in adult and castrated mice at 1000 ug dose; assay type: functional, tissue-based; outline: as §11
[32] = target: T1, Estrogen receptor (Mus musculus); assay: as §9; assay type: functional; outline: as §3; remark: listed apart in the source
[33] = target: T1, Estrogen receptor (Mus musculus); assay: as §12; assay type: functional; outline: as §3; remark: listed apart in the source

Effect [2]	Effect [3]	inhibition [4] [%]	RBA (Bos taurus)	RBA [11]	RBA [14]	SMILES	T/C (MCF7 [1]) [%]	T/C (MDA-MB-231 [5]) [%]	T/C (MDA-MB-231 [8]) [%]	T/C (MDA-MB-231 [12]) [%]	T/C (MCF7 [13]) [%]	T/C (MCF7 [15]) [%]	also measured
14.5	48.2	19.6	< 0.01	4.6	0.03	CCC1Cc2cc(OC(C)=O)ccc2-c2c(C=O)c3cc(OC(C)=O)ccc3n21 (stereo unspecified)	3	7	14	75	13	41	Effect [6]: 38.2; Effect [7]: 54.7; Effect [9]: 54.7; T/C (MCF7 [10]): 55%; inhibition [16]: 2.7%; inhibition [17]: 2.6%; Effect [18]: 56
21.2	52.6	-8	0.01	12	0.2	CC(=O)Oc1ccc2c(c1)CC(C)n1c-2cc2cc(OC(C)=O)ccc21 (stereo unspecified)	2	5	5	78	7	36	inhibition [19]: 1%; Effect [20]: 26.3; Effect [21]: 61.2; inhibition [22]: 1%; T/C (MDA-MB-231 [23]): 10%; T/C (MDA-MB-231 [24]): 65%; Relative seminal vesicle weight [25]: 195; T/C (MDA-MB-231 [26]): 10%; Effect [27]: 53.3; Relative seminal vesicle weight [28]: 145; Effect [29]: 72.2; inhibition [30]: 27%; Relative seminal vesicle weight [31]: 45.2; Effect [32]: 56; Effect [33]: 61.1
